# How the values were obtained:
# [1] = test system: A549 cells; assay: PD-L1 and EVs in A549 cells treated with GW4869; format: cell-based, human; conditions: 10 μmol/L
# Summary of the method: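 A549 or LSD1-knockout A549 cells (lentiviral editing, antibiotic selection, PCR/sequencing check, single-cell cloning) are treated ± 10 μmol/L GW4869. Conditioned medium is spun 3000 × g, 10 min, 4 °C. EVs are precipitated with an equal volume of isolation reagent at 4 °C, pelleted 10,000 × g, 60 min, 4 °C, and PBS-washed. Characterisation by TEM/NTA. PD-L1, ALIX, TSG101 and CD9 are detected by western blot from equal cell numbers.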
# [2] = test system: LLC tumor-bearing mice; assay: In vivo biodistribution; set-up: species or system mouse; conditions: i.v., over time
# Summary of the method: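 Cy5.5-loaded liposomes stand in for drug and anti-PD1. Free Cy5.5 or Cy5.5-nanoparticles (3 mg/kg Cy5.5 equivalent) are injected via the tail vein into LLC tumour-bearing nude mice. Mice are imaged under anaesthesia at 2, 4, 6, 8, 12 and 24 h (λex/λem 680/704 nm). Mean tumour ROI fluorescence is quantified. Organs and tumours are imaged ex vivo at 24 h.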
Molecule,levels of EVs and EVs-PD-L1 ([1]; A549 cells),membrane PD-L1 and total PD-L1 ([1]; A549 cells),membrane PD-L1 ([1]; LSD1-knockout A549 cells),accumulation at the tumor site compared with Cy5.5-FPNs [2]
O=C(/C=C/c1ccc(/C=C/C(=O)Nc2ccc(C3=NCCN3)cc2)cc1)Nc1ccc(C2=NCCN2)cc1 [GW4869],reduced,significant accumulation,induced the accumulation,–
Cy5.5,–,–,–,much lower

# Source: article PMC12750163 (Acta Pharmaceutica Sinica. B, 2025)
